Data set [1] deals with Human immunodeficiency virus 1. Put plainly: Antiviral activity against HIV1 3B in MT4 cells by MTT assay. In kind it is functional, organism-based.
Data set [2] can be described thus: Cytotoxicity against MT4 cells MTT assay. In kind it is cell-based. As to conditions: human. Summed up:
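Mock-infected MT-4 cells were cultured with various compound concentrations in parallel with the antiviral assay (4 days, 37 °C). Viability was read by MTT. The value is the concentration reducing viability by 50%.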
In general terms: Formazan colour is commonly taken as a measure of viable cells.

[3] abbreviates: Human immunodeficiency virus 1, 3B, MT4.

Each structure is given as a SMILES string.

For orientation: EC50 means the concentration at which the effect is half-maximal. Low readings indicate a more potent agent, high ones a less potent agent. Take `C#C[C@@]1(CO)C=C[C@H](n2cc(C)c(=O)[nH]c2=O)S1` (racemic): a half-maximal response in data set [1] (mt4) (EC50) required 0.74 µM. For orientation: CC50 means the concentration giving 50% cytotoxicity. Read a low CC50 as harm at low concentration. `Cc1cn([C@H]2C=CC(CO)(CO)S2)c(=O)[nH]c1=O` (racemic) returned a half-maximal effective concentration (EC50) in data set [1] (setting [3]) of over 100 µM. This molecule returned a CC50 in data set [2] of over 100 µM. As for `COC(=O)[C@@]1(CO)C=C[C@H](n2cc(C)c(=O)[nH]c2=O)S1` (racemic), the EC50 in data set [1] (setting [3]) is over 100 µM. Besides, the CC50 in data set [2] was over 100 µM. In turn, `Cc1cn([C@H]2C=C[C@@](C#N)(CO)S2)c(=O)[nH]c1=O` (racemic) returned an EC50 in data set [1] (setting [3]) of 7.6 µM. The same molecule gave a CC50 in data set [2] of over 100 µM.

As for `Cc1cn([C@H]2C=C[C@](CO)(C(N)=O)S2)c(=O)[nH]c1=O` (racemic), the EC50 in data set [1] (setting [3]) is over 100 µM. Also, in data set [2], the CC50 is over 100 µM.

In the case of `C=C[C@@]1(CO)C=C[C@H](n2cc(C)c(=O)[nH]c2=O)S1` (racemic), the EC50 in data set [1] (setting [3]) was over 100 µM. In addition, the CC50 in data set [2] is over 100 µM. The molecule `C#C[C@@]1(CO)C=C[C@H](n2cc(C)c(=O)[nH]c2=O)S1` (stereo in doubt; (+)-29) displayed an EC50 in data set [1] (mt4) of over 20 µM. Further, the CC50 in data set [2] was over 100 µM. In data set [1] (mt4), `C#C[C@@]1(CO)C=C[C@H](n2cc(C)c(=O)[nH]c2=O)S1` (stereo in doubt; (-)-29) gave an EC50 of 0.37 µM. Molecule `C#C[C@@]1(CO)C=C[C@H](n2cc(C)c(=O)[nH]c2=O)O1` [CENSAVUDINE] showed an EC50 in data set [1] (setting [3]) of 0.06 µM. Moreover, the CC50 in data set [2] is over 100 µM. Molecule `Cc1cn([C@H]2C=C[C@@H](CO)O2)c(=O)[nH]c1=O` [STAVUDINE] gave an EC50 in data set [1] (setting [3]) of 0.51 µM. Also, the 50% cytotoxic concentration (CC50) in data set [2] was over 100 µM.

The values above are taken from ChEMBL document CHEMBL1138856, “Synthesis and anti-human immunodeficiency virus activity of 4'-branched (+/-)-4'-thiostavudines” (J Med Chem, 2006).
